# Assay results as given in ChEMBL document CHEMBL3763060, “Synthesis and evaluation of analogs of the phenylpyridazinone NPD-001 as potent trypanosomal TbrPDEB1 phosphodiesterase inhibitors and in vitro trypanocidals” (Bioorg Med Chem, 2016).
# Target: T1, Class 1 phosphodiesterase PDEB1 (Trypanosoma brucei, UniProt Q8WQX9)
# T1 sequence (Q8WQX9 whole entry): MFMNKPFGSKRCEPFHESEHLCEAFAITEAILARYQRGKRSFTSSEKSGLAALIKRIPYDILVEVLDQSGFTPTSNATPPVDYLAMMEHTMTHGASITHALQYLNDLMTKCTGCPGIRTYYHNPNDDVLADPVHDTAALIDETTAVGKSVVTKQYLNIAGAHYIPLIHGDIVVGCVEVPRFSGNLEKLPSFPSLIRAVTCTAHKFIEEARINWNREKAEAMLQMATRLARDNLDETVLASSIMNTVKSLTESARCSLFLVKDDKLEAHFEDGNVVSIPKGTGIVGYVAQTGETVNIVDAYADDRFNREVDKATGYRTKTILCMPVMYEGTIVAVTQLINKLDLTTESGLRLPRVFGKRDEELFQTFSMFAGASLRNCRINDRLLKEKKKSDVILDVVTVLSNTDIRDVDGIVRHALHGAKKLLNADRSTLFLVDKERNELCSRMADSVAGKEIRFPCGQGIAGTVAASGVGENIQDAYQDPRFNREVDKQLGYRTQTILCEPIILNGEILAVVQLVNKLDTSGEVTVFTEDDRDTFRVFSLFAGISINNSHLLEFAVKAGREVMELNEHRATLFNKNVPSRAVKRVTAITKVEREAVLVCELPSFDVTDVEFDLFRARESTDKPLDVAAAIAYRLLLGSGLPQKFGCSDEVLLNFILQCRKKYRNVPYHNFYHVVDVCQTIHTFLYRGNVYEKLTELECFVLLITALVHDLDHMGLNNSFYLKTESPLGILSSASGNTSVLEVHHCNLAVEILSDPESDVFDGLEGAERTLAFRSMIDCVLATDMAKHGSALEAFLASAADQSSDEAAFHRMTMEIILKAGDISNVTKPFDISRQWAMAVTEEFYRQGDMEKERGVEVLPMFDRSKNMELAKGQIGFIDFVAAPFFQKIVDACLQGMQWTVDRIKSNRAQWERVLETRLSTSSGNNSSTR
# Experiment: Inhibition of recombinant Trypanosoma brucei PDEB1 using [3H]-cAMP as substrate after 15 mins by scintillation proximity assay
# Settings: not given
# Method in brief: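 Inhibition of TbrPDEB1-mediated [³H]-cAMP hydrolysis was read by scintillation proximity assay. Each analog was run in at least two independent experiments.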
row,SMILES,IC50 [nM]
1,COc1ccc(C2=NN(C3CCCCCC3)C(=O)[C@@H]3CC=CC[C@H]23)cc1OCCO (racemic),100
2,COc1ccc(C2=NN(C3CCCCCC3)C(=O)[C@@H]3CC=CC[C@H]23)cc1OCCc1ccc(N(C)C)cc1 (racemic),63.1
3,COc1ccc(C2=NN(C3CCCCCC3)C(=O)[C@@H]3CC=CC[C@H]23)cc1OCc1ccncc1 (racemic),158
4,COc1ccc(CCOc2cc(C3=NN(C4CCCCCC4)C(=O)[C@@H]4CC=CC[C@H]34)ccc2OC)cc1 (racemic),63.1
5,COc1ccc(C2=NNC(=O)[C@@H]3CC=CC[C@H]23)cc1OC (racemic),12600

# Tested on: Trypanosoma brucei brucei
# Experiment: Antitrypanosomal activity against suramin-sensitive Trypanosoma brucei brucei Squib427 assessed as inhibition of parasite growth
# Type: functional, organism-based
# Settings: not given
# Method in brief: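 Bloodstream-form trypomastigotes of Squib-427 were grown at 37 °C and 5% CO₂ in Hirumi-9 medium with 10% FCS. Compounds came from 20 mM DMSO stocks, pre-diluted 2- or 4-fold serially in DMSO, then diluted in demineralized water; final DMSO was <1%. Results were reported as −logEC₅₀ with n = 2.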
row,SMILES,EC50 [nM]
1,COc1ccc(C2=NN(C3CCCCCC3)C(=O)[C@@H]3CC=CC[C@H]23)cc1OCCCCOc1ccc(-c2nnn[nH]2)cc1 (racemic),20
2,COc1ccc(C2=NN(C3CCCCCC3)C(=O)[C@@H]3CC=CC[C@H]23)cc1OCCO (racemic),2000
3,COc1ccc(C2=NN(C3CCCCCC3)C(=O)[C@@H]3CC=CC[C@H]23)cc1OCCc1ccc(N(C)C)cc1 (racemic),1000
4,COc1ccc(C2=NN(C3CCCCCC3)C(=O)[C@@H]3CC=CC[C@H]23)cc1OCc1ccncc1 (racemic),1260
5,COc1ccc(CCOc2cc(C3=NN(C4CCCCCC4)C(=O)[C@@H]4CC=CC[C@H]34)ccc2OC)cc1 (racemic),1260

# Target: cGMP-dependent 3',5'-cyclic phosphodiesterase (Homo sapiens, UniProt O00408)
# Sequence (O00408 whole entry): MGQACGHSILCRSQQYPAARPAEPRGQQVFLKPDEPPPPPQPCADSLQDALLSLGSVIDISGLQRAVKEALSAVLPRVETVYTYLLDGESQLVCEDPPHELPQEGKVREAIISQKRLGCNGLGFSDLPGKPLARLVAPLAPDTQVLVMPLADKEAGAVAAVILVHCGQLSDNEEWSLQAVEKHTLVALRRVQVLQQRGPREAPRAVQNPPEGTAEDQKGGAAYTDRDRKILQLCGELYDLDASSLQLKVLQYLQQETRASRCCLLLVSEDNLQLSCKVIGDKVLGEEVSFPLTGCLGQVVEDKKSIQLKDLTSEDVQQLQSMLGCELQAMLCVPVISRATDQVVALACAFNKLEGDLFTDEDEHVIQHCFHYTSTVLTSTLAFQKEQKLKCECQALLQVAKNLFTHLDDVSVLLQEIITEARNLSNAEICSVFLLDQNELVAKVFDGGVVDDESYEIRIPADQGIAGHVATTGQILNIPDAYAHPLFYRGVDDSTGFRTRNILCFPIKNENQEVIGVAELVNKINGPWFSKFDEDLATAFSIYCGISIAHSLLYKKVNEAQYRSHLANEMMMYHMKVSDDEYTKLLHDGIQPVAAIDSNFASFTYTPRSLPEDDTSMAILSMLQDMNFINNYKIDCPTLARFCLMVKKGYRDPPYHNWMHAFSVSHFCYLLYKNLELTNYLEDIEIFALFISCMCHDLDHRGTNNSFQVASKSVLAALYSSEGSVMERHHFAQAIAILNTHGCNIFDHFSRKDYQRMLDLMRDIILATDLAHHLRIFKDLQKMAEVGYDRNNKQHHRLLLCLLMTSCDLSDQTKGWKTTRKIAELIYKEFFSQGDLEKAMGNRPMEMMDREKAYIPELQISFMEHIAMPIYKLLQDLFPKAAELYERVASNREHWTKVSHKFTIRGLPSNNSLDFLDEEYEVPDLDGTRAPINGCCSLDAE
# Experiment: Inhibition of full length human recombinant PDE2A3 using [3H]-cAMP as substrate by scintillation proximity assay
# Settings: not given
row,SMILES,IC50 [nM]
1,COc1ccc(C2=NN(C3CCCCCC3)C(=O)[C@@H]3CC=CC[C@H]23)cc1OCCCCOc1ccc(-c2nnn[nH]2)cc1 (racemic),6310

# Target: cGMP-specific 3',5'-cyclic phosphodiesterase (Homo sapiens, UniProt O76074)
# Experiment: Inhibition of full length human recombinant PDE5A1 using [3H]-cGMP as substrate by scintillation proximity assay
# Settings: not given
# Method in brief: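 Radiolabelled cGMP substrate at 0.5 (final assay level). Scintillation proximity read-out of the full-length recombinant enzyme's hydrolytic activity, run in the presence of test compounds.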
row,SMILES,IC50 [nM]
1,COc1ccc(C2=NN(C3CCCCCC3)C(=O)[C@@H]3CC=CC[C@H]23)cc1OCCCCOc1ccc(-c2nnn[nH]2)cc1 (racemic),2000

# Tested on: Trypanosoma brucei
# Experiment: Antitrypanosomal activity against Trypanosoma brucei assessed as inhibition of parasite growth after 48 hrs by resazurin assay
# Type: functional, organism-based
# Settings: not given
row,SMILES,IC50 [nM]
1,COc1ccc(C2=NN(C3CCCCCC3)C(=O)[C@@H]3CC=CC[C@H]23)cc1OCCCCOc1ccc(-c2nnn[nH]2)cc1 (racemic),80

# Target: T2, 3',5'-cyclic-AMP phosphodiesterase 4B (Homo sapiens, UniProt Q07343)
# T2 sequence (Q07343 whole entry): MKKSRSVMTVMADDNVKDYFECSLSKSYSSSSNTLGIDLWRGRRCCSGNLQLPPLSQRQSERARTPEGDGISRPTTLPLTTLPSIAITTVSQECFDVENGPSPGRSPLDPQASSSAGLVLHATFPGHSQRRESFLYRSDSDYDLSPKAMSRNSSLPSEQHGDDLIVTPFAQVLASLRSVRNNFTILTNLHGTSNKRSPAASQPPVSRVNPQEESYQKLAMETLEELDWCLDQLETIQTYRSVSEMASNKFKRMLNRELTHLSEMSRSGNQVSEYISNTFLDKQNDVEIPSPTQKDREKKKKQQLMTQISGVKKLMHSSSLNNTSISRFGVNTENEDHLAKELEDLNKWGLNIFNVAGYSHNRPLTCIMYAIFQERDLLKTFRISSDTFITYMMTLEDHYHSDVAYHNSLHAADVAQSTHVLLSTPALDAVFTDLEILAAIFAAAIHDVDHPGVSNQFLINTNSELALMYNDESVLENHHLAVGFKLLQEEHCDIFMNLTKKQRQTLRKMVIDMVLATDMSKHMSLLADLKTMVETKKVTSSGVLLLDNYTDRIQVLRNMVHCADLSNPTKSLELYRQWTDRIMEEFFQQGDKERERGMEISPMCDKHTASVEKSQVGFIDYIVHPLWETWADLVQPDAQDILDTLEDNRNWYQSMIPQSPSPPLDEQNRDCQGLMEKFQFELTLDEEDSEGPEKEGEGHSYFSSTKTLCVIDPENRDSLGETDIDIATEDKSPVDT
# Experiment: Inhibition of full length human recombinant PDE4B1 using [3H]-cAMP as substrate by scintillation proximity assay
# Settings: not given
row,SMILES,IC50 [nM]
1,COc1ccc(C2=NN(C3CCCCCC3)C(=O)[C@@H]3CC=CC[C@H]23)cc1OCCCCOc1ccc(-c2nnn[nH]2)cc1 (racemic),0.631

# Target: High affinity 3',5'-cyclic-AMP phosphodiesterase 7A (Homo sapiens, UniProt Q13946)
# Sequence (Q13946 whole entry): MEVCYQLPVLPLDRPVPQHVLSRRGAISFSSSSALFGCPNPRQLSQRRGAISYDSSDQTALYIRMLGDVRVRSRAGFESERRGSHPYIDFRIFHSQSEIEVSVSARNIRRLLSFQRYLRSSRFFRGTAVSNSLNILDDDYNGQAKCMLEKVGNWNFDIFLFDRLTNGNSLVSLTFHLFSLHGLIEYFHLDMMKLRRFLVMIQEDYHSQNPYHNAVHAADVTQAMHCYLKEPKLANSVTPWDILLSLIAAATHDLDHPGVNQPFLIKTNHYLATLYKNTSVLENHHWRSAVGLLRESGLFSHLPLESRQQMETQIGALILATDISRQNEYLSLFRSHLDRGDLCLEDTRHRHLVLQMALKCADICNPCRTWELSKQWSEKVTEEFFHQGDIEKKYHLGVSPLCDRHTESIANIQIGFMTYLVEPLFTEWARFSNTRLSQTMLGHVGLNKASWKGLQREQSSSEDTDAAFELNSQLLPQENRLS
# Experiment: Inhibition of full length human recombinant PDE7A1 using [3H]-cAMP as substrate by scintillation proximity assay
# Settings: not given
row,SMILES,IC50 [nM]
1,COc1ccc(C2=NN(C3CCCCCC3)C(=O)[C@@H]3CC=CC[C@H]23)cc1OCCCCOc1ccc(-c2nnn[nH]2)cc1 (racemic),3160

# Tested on: not listed separately
# Experiment: Cytotoxicity against human MRC5 cells assessed as growth inhibition
# Type: cell-based
# Settings: not given
# Method in brief: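 MRC-5 fibroblasts were grown at 37 °C and 5% CO₂ in Hirumi-9 medium with 10% FCS. Compounds came from 20 mM DMSO stocks, serially pre-diluted 2- or 4-fold in DMSO, then in demineralized water; final DMSO was <1%. Results were reported as −logCC₅₀ with n = 2.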
row,SMILES,CC50 [nM]
1,COc1ccc(C2=NN(C3CCCCCC3)C(=O)[C@@H]3CC=CC[C@H]23)cc1OCCCCOc1ccc(-c2nnn[nH]2)cc1 (racemic),6310
2,COc1ccc(C2=NN(C3CCCCCC3)C(=O)[C@@H]3CC=CC[C@H]23)cc1OCCO (racemic),31600
3,COc1ccc(C2=NN(C3CCCCCC3)C(=O)[C@@H]3CC=CC[C@H]23)cc1OCCc1ccc(N(C)C)cc1 (racemic),> 63100
4,COc1ccc(C2=NN(C3CCCCCC3)C(=O)[C@@H]3CC=CC[C@H]23)cc1OCc1ccncc1 (racemic),15800
5,COc1ccc(CCOc2cc(C3=NN(C4CCCCCC4)C(=O)[C@@H]4CC=CC[C@H]34)ccc2OC)cc1 (racemic),> 63100

# Target: T2, 3',5'-cyclic-AMP phosphodiesterase 4B
# Experiment: Inhibition of full length human recombinant PDE4B2 using [3H]-cAMP as substrate by scintillation proximity assay
# Settings: not given
row,SMILES,IC50 [nM]
1,COc1ccc(C2=NN(C3CCCCCC3)C(=O)[C@@H]3CC=CC[C@H]23)cc1OCCCCOc1ccc(-c2nnn[nH]2)cc1 (racemic),0.501

# Target: High affinity cAMP-specific and IBMX-insensitive 3',5'-cyclic phosphodiesterase 8B (Homo sapiens, UniProt O95263)
# Sequence (O95263 whole entry): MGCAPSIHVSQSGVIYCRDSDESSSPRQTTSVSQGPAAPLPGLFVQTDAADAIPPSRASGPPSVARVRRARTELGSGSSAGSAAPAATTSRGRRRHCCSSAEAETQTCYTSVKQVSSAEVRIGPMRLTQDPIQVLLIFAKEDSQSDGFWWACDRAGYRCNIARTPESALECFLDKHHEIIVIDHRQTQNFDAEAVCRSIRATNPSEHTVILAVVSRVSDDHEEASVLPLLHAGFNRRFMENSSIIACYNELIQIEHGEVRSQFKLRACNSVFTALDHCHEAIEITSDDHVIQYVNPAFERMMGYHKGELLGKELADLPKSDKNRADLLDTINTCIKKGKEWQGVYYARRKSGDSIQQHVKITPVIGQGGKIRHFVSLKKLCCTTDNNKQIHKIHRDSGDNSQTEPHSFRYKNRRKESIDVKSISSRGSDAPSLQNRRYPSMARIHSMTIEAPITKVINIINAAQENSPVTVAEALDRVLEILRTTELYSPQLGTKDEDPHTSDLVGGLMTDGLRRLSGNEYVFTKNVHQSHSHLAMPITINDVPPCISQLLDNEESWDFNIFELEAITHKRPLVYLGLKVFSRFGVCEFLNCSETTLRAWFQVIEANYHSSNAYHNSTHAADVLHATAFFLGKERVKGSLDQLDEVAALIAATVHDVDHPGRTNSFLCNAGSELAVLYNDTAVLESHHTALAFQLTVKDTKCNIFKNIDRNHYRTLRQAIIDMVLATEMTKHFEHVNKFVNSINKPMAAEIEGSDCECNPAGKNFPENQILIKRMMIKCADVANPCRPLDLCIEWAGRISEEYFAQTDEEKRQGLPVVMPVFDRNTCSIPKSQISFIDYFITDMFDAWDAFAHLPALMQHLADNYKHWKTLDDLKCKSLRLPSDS
# Experiment: Inhibition of full length human recombinant PDE8B using [3H]-cAMP as substrate by scintillation proximity assay
# Settings: not given
row,SMILES,IC50 [nM]
1,COc1ccc(C2=NN(C3CCCCCC3)C(=O)[C@@H]3CC=CC[C@H]23)cc1OCCCCOc1ccc(-c2nnn[nH]2)cc1 (racemic),3980

# Target: Dual 3',5'-cyclic-AMP and -GMP phosphodiesterase 11A (Homo sapiens, UniProt Q9HCR9)
# Experiment: Inhibition of full length human recombinant PDE11A4 using [3H]-cAMP as substrate by scintillation proximity assay
# Settings: not given
row,SMILES,IC50 [nM]
1,COc1ccc(C2=NN(C3CCCCCC3)C(=O)[C@@H]3CC=CC[C@H]23)cc1OCCCCOc1ccc(-c2nnn[nH]2)cc1 (racemic),2000

# Target: High affinity cGMP-specific 3',5'-cyclic phosphodiesterase 9A (Homo sapiens, UniProt O76083)
# Sequence (O76083 whole entry): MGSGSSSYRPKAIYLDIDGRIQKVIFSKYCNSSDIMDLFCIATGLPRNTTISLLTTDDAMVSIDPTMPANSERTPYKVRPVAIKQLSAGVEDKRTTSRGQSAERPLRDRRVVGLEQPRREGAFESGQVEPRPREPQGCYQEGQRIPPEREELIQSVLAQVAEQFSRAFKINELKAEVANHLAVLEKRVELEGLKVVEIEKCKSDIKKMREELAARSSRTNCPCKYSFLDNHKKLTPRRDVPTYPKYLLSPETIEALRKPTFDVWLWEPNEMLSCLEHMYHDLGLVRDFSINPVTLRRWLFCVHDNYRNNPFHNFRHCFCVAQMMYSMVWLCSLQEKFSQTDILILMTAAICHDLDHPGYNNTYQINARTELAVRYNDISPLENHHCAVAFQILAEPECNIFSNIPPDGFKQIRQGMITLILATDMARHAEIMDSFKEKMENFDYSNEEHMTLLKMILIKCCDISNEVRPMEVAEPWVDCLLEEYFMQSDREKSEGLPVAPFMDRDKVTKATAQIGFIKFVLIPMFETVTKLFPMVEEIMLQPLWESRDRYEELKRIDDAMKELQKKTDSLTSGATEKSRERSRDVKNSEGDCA
# Experiment: Inhibition of full length human recombinant PDE9A3 using [3H]-cAMP as substrate by scintillation proximity assay
# Settings: not given
row,SMILES,IC50 [nM]
1,COc1ccc(C2=NN(C3CCCCCC3)C(=O)[C@@H]3CC=CC[C@H]23)cc1OCCCCOc1ccc(-c2nnn[nH]2)cc1 (racemic),> 10000

# Tested on: not listed separately
# Experiment: Solubility of compound in 0.05 M phosphate buffer at pH 7.4
# Type: physicochemical
# Settings: not given
row,SMILES,solubility [µM]
1,COc1ccc(C2=NN(C3CCCCCC3)C(=O)[C@@H]3CC=CC[C@H]23)cc1OCCCCOc1ccc(-c2nnn[nH]2)cc1 (racemic),75

# Tested on: not listed separately
# Experiment: Inhibition of Trypanosoma brucei PDEB2 using [3H]-cAMP as substrate after 15 mins by scintillation proximity assay
# Settings: not given
SMILES,IC50 [nM],pIC50
COc1ccc(C2=NN(C3CCCCCC3)C(=O)[C@@H]3CC=CC[C@H]23)cc1OCCCCOc1ccc(-c2nnn[nH]2)cc1 (racemic),3,8.5

# Target: 3',5'-cyclic-AMP phosphodiesterase 4D (Homo sapiens, UniProt Q08499)
# Sequence (Q08499 whole entry): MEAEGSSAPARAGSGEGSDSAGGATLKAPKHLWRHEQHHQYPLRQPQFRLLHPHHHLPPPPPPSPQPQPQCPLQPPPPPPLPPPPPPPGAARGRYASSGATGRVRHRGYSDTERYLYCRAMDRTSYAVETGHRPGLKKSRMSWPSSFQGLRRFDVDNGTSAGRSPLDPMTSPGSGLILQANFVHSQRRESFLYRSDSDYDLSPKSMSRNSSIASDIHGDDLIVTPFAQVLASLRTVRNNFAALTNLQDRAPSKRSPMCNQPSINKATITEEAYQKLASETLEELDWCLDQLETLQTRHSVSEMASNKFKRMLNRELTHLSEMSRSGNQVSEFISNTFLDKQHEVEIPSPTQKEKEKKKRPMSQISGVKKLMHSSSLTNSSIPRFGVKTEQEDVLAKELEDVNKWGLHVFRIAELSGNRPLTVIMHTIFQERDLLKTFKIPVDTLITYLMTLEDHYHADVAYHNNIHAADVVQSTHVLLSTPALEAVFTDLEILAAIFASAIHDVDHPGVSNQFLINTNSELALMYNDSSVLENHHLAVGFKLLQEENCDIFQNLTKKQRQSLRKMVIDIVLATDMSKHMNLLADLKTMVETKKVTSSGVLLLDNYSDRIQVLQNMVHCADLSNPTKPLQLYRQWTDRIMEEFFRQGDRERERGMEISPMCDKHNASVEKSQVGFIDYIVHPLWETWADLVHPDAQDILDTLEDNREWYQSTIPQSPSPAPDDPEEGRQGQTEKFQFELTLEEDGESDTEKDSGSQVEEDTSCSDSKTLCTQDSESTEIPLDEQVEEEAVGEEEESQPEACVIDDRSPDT
# Experiment: Inhibition of full length human recombinant PDE4D3 using [3H]-cAMP as substrate by scintillation proximity assay
# Settings: not given
row,SMILES,IC50 [nM]
1,COc1ccc(C2=NN(C3CCCCCC3)C(=O)[C@@H]3CC=CC[C@H]23)cc1OCCCCOc1ccc(-c2nnn[nH]2)cc1 (racemic),0.631

# Tested on: not listed separately
# Experiment: Selectivity index, ratio of CC50 for human MRC5 cells to EC50 for suramin-sensitive Trypanosoma brucei brucei Squib427
# Type: toxicity, cell-based
# Settings: read-out: Ratio CC50/EC50
# Method in brief: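 The index was calculated as CC₅₀ in MRC-5 fibroblasts divided by EC₅₀ against T. b. brucei. Both came from parallel assays in Hirumi-9 medium with 10% FCS at 37 °C and 5% CO₂, each n = 2.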
row,SMILES,selectivity ratio
1,COc1ccc(C2=NN(C3CCCCCC3)C(=O)[C@@H]3CC=CC[C@H]23)cc1OCCO (racemic),16
2,COc1ccc(C2=NN(C3CCCCCC3)C(=O)[C@@H]3CC=CC[C@H]23)cc1OCCc1ccc(N(C)C)cc1 (racemic),> 63
3,COc1ccc(C2=NN(C3CCCCCC3)C(=O)[C@@H]3CC=CC[C@H]23)cc1OCc1ccncc1 (racemic),12.6
4,COc1ccc(CCOc2cc(C3=NN(C4CCCCCC4)C(=O)[C@@H]4CC=CC[C@H]34)ccc2OC)cc1 (racemic),> 50

# Target: Dual specificity calcium/calmodulin-dependent 3',5'-cyclic nucleotide phosphodiesterase 1B (Homo sapiens, UniProt Q01064)
# Sequence (Q01064 whole entry): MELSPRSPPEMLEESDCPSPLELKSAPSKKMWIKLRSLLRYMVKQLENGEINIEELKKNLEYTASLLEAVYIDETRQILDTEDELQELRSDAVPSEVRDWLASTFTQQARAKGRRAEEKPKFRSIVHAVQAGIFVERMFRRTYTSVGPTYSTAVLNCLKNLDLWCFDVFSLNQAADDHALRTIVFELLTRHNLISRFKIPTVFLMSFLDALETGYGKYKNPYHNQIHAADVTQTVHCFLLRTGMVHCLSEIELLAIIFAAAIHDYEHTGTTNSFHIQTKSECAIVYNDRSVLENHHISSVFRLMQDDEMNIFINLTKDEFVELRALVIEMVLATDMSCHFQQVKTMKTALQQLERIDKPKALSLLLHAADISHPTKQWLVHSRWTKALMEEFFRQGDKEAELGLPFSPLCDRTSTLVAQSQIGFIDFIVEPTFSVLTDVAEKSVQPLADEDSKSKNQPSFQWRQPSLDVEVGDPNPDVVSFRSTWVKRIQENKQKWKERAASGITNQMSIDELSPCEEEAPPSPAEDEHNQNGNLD
# Experiment: Inhibition of full length human recombinant PDE1B1 using [3H]-cAMP as substrate by scintillation proximity assay
# Settings: not given
row,SMILES,IC50 [nM]
1,COc1ccc(C2=NN(C3CCCCCC3)C(=O)[C@@H]3CC=CC[C@H]23)cc1OCCCCOc1ccc(-c2nnn[nH]2)cc1 (racemic),3980

# Target: cAMP and cAMP-inhibited cGMP 3',5'-cyclic phosphodiesterase 10A (Homo sapiens, UniProt Q9Y233)
# Experiment: Inhibition of full length human recombinant PDE10A using [3H]-cAMP as substrate by scintillation proximity assay
# Settings: not given
row,SMILES,IC50 [nM]
1,COc1ccc(C2=NN(C3CCCCCC3)C(=O)[C@@H]3CC=CC[C@H]23)cc1OCCCCOc1ccc(-c2nnn[nH]2)cc1 (racemic),501

# Tested on: not listed separately
# Experiment: Inhibition of full length human recombinant PDE3A1 using [3H]-cAMP as substrate by scintillation proximity assay
# Settings: not given
row,SMILES,pIC50
1,COc1ccc(C2=NN(C3CCCCCC3)C(=O)[C@@H]3CC=CC[C@H]23)cc1OCCCCOc1ccc(-c2nnn[nH]2)cc1 (racemic),6.9
